Screens: PubChem, several laboratories
In the library only some 1.3% were active in any assay of this set; here they are far more common.
S1P3 antagonist – S1P3 receptor antagonists, primary screen, cell-based; Sphingosine 1-phosphate receptor 3 (Homo sapiens), Q99500; CHO S1P3 NFAT-BLA reporter, FRET fluorescence, antagonist mode; inhibition, % at 4.98 µM; 170,000 compounds, 0.27% hits;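 active = inhibition above the plate cutoff, the mean inhibition of test wells on that plate plus 3 SD, cut at about 28% in these data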;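 note: cells challenged with S1P at its EC80 of 0.8 µM; blue over green emission ratio from cleaved BLA substrate after 4 h stimulation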
Target sequence (Q99500 whole entry, looked up): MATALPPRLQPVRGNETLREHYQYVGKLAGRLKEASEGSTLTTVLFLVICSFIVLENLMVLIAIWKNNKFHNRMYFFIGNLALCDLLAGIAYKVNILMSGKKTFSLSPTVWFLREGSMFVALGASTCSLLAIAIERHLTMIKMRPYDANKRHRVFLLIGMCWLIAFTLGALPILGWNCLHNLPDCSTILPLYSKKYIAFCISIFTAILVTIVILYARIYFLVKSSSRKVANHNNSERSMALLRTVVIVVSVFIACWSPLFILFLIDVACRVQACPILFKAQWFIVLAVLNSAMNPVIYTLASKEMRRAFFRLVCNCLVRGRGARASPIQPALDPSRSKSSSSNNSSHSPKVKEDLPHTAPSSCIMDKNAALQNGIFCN
Biofilm kill mix – clotrimazole potentiators killing C. albicans biofilm, primary screen, 4-compound mixtures. AID 1242, 2008. inhibition, % at 7.6 µM. 120,000 compounds, 0.02% hits. C. albicans biofilm persisters + clotrimazole, fluorescence viability; primary screen in compound mixtures of four per well;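 note: compounds exposed to preformed 24 h biofilms for 48 h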
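Assay system: C. albicans biofilms / Medium: RPMI/MOPS medium, pH 7.0 / Schedule: biofilm formation 24 h, compound exposure 48 h, 37 °C / Measured by: Alamar Blue fluorescence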
Dynein transport – inhibitors of GR-EGFP nuclear translocation, primary screen, dynein cargo transport inhibitor project, imaging, high-content, 3617.4 mouse cells; test concentration mostly 20 µM; stimulated with dexamethasone, 1 µM; active compounds read low; AID 1381, 2008; z-score, hits read low; 220,000 compounds, 0.47% hits;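 active = plate z-score of nuclear minus cytoplasmic receptor signal below a set negative limit, without overly bright fluorescence or cell loss, cut at about -3.5 in these data, passing the limit was not always enough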;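 note: z-score of nuclear minus cytoplasmic ring GR-EGFP intensity difference per well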
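Also added: dexamethasone, 1.0 µM final. Medium: tet-free, stripped-serum medium. Detection: fixed, Hoechst-stained cells imaged at 10x for EGFP. Read-out: nuclear-to-cytoplasmic GR-EGFP distribution per well. Times: induction 48 h, compound 1 h, agonist 30 min.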
TbHK1 inh – Trypanosoma brucei hexokinase 1 inhibitors, primary screen, biochemical, G6PDH-coupled NADH absorbance, MLSCN library; hexokinase 1 [Trypanosoma brucei]; recombinant TbHK1, G6PDH-coupled NADH A340; inhibition, % at 10 µM; 220,000 compounds, 0.11% hits;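 active = inhibition of 50% or more in the single-dose primary screen; inactive = inhibition below 50%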
S1P4 antagonist – S1P4 receptor antagonists, primary screen, cell-based; Sphingosine 1-phosphate receptor 4 (Homo sapiens), O95977; S1P4-expressing cells, antagonist mode, reporter read-out; inhibition, % at 4.98 µM; 220,000 compounds, 0.26% hits; AID 1510, 2009; in the data active = inhibition above about 29%
Target sequence (O95977 whole entry, looked up): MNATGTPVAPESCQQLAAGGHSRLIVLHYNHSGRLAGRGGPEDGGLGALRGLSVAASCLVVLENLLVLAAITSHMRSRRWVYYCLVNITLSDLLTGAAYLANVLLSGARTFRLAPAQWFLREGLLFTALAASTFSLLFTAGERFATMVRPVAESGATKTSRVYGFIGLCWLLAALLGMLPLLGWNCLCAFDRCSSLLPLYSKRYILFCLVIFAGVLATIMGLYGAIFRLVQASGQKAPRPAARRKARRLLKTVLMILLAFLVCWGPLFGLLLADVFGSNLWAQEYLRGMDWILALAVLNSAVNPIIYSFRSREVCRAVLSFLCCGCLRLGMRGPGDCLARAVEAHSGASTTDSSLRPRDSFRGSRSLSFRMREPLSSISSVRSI
S1P4 agonist – S1P4 receptor agonists, primary screen, cell-based; 220,000 compounds, 0.35% hits; S1P4-expressing cell line, agonist reporter assay; activation, % at 4.98 µM; Sphingosine 1-phosphate receptor 4 (Homo sapiens), O95977; AID 1509, 2009; in the data active = activation above about 11%
Dynein confirm – dynein cargo transport inhibitors, GR-EGFP translocation, confirmation, imaging, high-content imaging, GR-EGFP cells | AID 463116, 2010 | 3617.4 GR-EGFP nuclear translocation imaging, dexamethasone-induced | 1,000 compounds, 69% hits | calls only at 20 µM | shares compounds with Dynein transport;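 active = inhibition of receptor movement into the nucleus at or above a set limit in both runs, with normal cell brightness and cell count; inconclusive = limit reached in only one run, brightness and count normal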;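 note: dexamethasone at 1 µM final in well for 30 min; nuclear minus cytoplasmic GR-EGFP mean intensity difference in channel 2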
Of the large screens only hits and unclear results are named; the others gave an inactive call (follow-up assays come after a bar, where shown).

O=C(O)Cc1csc(-c2cccc(F)c2)n1	none
CCOC(=O)/C(=C\C=C1/Sc2cc(OCC)c(OCC)cc2N1CC)C(C)=O	none | Dynein confirm inactive
C=CCO/N=C(/CCC)C1=C(N)CC(C)(C)CC1=O	none
CCOC(=O)N/N=C(\C)c1ccc(-n2cnnn2)cc1	none
CCCOc1ccc(/C=C2\SC(=S)N(CC3CCCO3)C2=O)cc1 (stereo not given)	none
CCCCNC(=O)c1onc(CSc2ccc(C(C)C)cc2)c1C(=O)O	none (no result: S1P3 antagonist, Biofilm kill mix)
Cc1ncc([N+](=O)[O-])n1Cc1ccc(Br)cc1	none
CCOC(=O)C1CCN(C(=O)COc2ccc(Br)cc2C)CC1	none
N#C/C(=C\c1sc(N2CCOCC2)nc1-c1ccccc1)C(=O)Nc1cccc2ccccc12	none | Dynein confirm inconclusive
CCS(=O)(=O)CCSc1nc2ccccc2o1	none (no result: Biofilm kill mix)
CC(=O)/C(=N\Nc1ccccc1)Sc1cccc2cccnc12	none
N#CC1=C(N)OC2=C(CC/C2=C\c2ccccc2Cl)C1c1ccccc1Cl (stereo not given)	none
O=C(/C=C/c1ccccc1)c1ccccc1	none
CN(C)c1oc(-c2ccccc2[N+](=O)[O-])nc1C#N	Dynein transport -5.1 | Dynein confirm inactive
C/C(=N/NC(=O)CNc1ccc(Cl)cc1C)c1ccc(C)cc1	none
CC(C)(C)c1cc(CN(CCO)CCO)cc(C(C)(C)C)c1O	Dynein transport -5.8 (no result: Biofilm kill mix) | Dynein confirm active
N#CC1=C(N)OC2=C(CC/C2=C\c2ccccc2)C1c1ccccc1 (stereo not given)	none (no result: S1P3 antagonist, Biofilm kill mix) | Dynein confirm active
O=S(=O)(CCSc1nc2ccccc2o1)c1nc2ccccc2s1	Dynein transport -4.1 (no result: Biofilm kill mix) | Dynein confirm active
CNC(=O)c1nnsc1S(=O)c1ccc(Cl)cc1 (stereo not given)	Dynein transport -5 | Dynein confirm active
O=c1cc(N=Nc2ccc(Cl)cc2)[nH]c(=O)[nH]1	Dynein transport -4.5 | Dynein confirm active
O=C(CS(=O)c1ccc(C(F)(F)F)cc1[N+](=O)[O-])Oc1ccccc1 (stereo not given)	Dynein transport -3.9 (no result: S1P3 antagonist, Biofilm kill mix) | Dynein confirm active
O=C(/C=C/C=C/c1ccccc1)c1ccco1	Dynein transport -4.3 | Dynein confirm inactive
CC1=CC(C)(C)Nc2ccc(OC(=O)C(C)N3C(=O)c4ccccc4C3=O)cc21 (stereo not given)	none (no result: S1P3 antagonist, Biofilm kill mix)
CCOc1ccc(C(C)=O)cc1N1C(=O)C2C3C=CC(C3)C2C1=O (stereo not given)	none (no result: Biofilm kill mix)
COc1ccc(C(=O)/C=C/C(=O)N(CC(=O)NCCC(C)C)Cc2cccs2)c(O)c1	Dynein transport -6.1 | Dynein confirm active
CCOC(=O)/C(=C\c1cn(C)c2ccccc12)[N+](=O)[O-]	Dynein transport -3.7 | Dynein confirm active
CNC(=O)CSCc1c(F)cccc1Cl	none (no result: S1P3 antagonist)
C[C@@H](NC(=O)c1coc(=O)c(Br)c1)c1ccccc1	none (no result: S1P3 antagonist, Biofilm kill mix)
COc1cccc(CC(NC(C)=O)C(=O)NC2CCN(S(=O)(=O)c3ccc(C)cc3)CC2)c1OC (stereo not given)	none
CC(C)Cc1nc2oc3c(Cl)ncnc3c2c2c1CCCC2	Dynein transport -5.7 | Dynein confirm active
NC(=O)/C=C/C(=O)Nc1ccc(Cl)cc1	Dynein transport -3.7 | Dynein confirm inactive
C=CCc1cccc2cc(C(=O)N3CCN(c4ccccn4)CC3)c(=O)oc12	none
CC(C)(C)C1CCc2sc(-c3nnc(CCl)o3)cc2C1 (stereo not given)	Dynein transport -4.2 | Dynein confirm active
C=CS(=O)(=O)c1ccc(Oc2ccc(S(=O)(=O)C=C)cc2)cc1	S1P3 antagonist 100, Dynein transport -4 | Dynein confirm active
CC(=O)NC(Cc1cccc(F)c1)C(=O)NC1CCN(c2nnnn2-c2ccccc2)CC1 (stereo not given)	none
CCCCCc1cc(O)c2c(C)cc(=O)oc2c1	none (no result: Biofilm kill mix)
CN(C(=O)CCl)C1CCCc2ccccc21 (stereo not given)	Dynein transport -7.6 | Dynein confirm active
O=C(c1cccs1)n1nc(-c2ccccc2)nc1NCc1ccco1	Dynein transport -5.6 | Dynein confirm inactive
Nc1nc(NCCCN2CCOCC2)nc(Nc2cccc(Cl)c2)c1[N+](=O)[O-]	none
CC(=O)N1CC(=O)N(Cc2ccccc2)/C(=C/c2ccccc2)C1=O	none
COc1ccc(C(=O)/C=C/C(=O)N(CC(=O)NC2CCCCC2)Cc2ccc(F)cc2)c(O)c1	Dynein transport -4.5 | Dynein confirm active
O=C(CSc1nc(C2CCCCC2)n(-c2ccccc2)n1)NCCN1C(=O)CSC1=O	none (no result: Biofilm kill mix)
CN(C)Cc1cc(C(C)(C)C)c(O)c(C(C)(C)C)c1	none (no result: Biofilm kill mix)
Cc1ccc(S(=O)(=O)NCC(=O)N/N=C/c2ccccc2O)cc1	none
COCCCNC(=O)CN1C(=O)c2ccccc2C1=O	none (no result: Biofilm kill mix)
Cc1cccc(N(CC(=O)O)CC(=O)O)c1	none
O=C(Nc1ccccc1)C1=C(c2ccccc2)S(=O)(=O)CCS1(=O)=O	Dynein transport -4.5, S1P4 antagonist 32 | Dynein confirm inactive
COC(=O)C(NC(=O)CNS(=O)(=O)c1ccc(Br)cc1)c1ccccc1 (stereo not given)	none
COc1ccc([N+](=O)[O-])cc1NC(=O)C(C)Sc1nc(C)c(C)c(C)n1 (stereo not given)	none
COC(=O)c1sccc1-c1ccc(/C=N/OC(=O)c2cccs2)o1	none
COc1cnc(-c2ccccn2)nc1Sc1ccc(F)cc1	none
Cc1cc2c(cc1C)NC(CC(=O)NCc1ccccc1)C(=O)N2 (stereo not given)	none (no result: Biofilm kill mix) | Dynein confirm inactive
CCOC(=O)c1c(NC(=O)/C=C\C(=O)O)sc(C)c1-c1ccccc1	Dynein transport -3.5 | Dynein confirm active
CCCCCOc1ccccc1C(=O)NCCCC(=O)O	none (no result: S1P3 antagonist, Biofilm kill mix)
COc1ccc(CN(CCC(c2ccccc2)c2ccc(OC(C)C)cc2)C(=O)CCl)cc1OC (stereo not given)	Dynein transport -6.9 | Dynein confirm active
CSc1nnc(C)c(/C=C/Nc2ccc(C)cc2)n1	none (no result: S1P3 antagonist, Biofilm kill mix) | Dynein confirm active
O=C1C(Cl)=C(NS(=O)(=O)c2ccc([N+](=O)[O-])cc2)C(=O)c2ccccc21	Dynein transport -3.9 | Dynein confirm active
Cc1nc([N+](=O)[O-])c(Br)n1CC(=O)c1ccc2ccccc2c1	Dynein transport -4.3 (no result: S1P3 antagonist, Biofilm kill mix) | Dynein confirm active
